# Experimental data reported in ChEMBL document CHEMBL1152843, “Synthesis of new series of 5,6-dihydro-4H-1,2-oxazines via hetero Diels-Alder reaction and evaluation of antimicrobial activity” (2009).
# Tests used:
# Assay type in all cases: functional
# Klebsiella pneumoniae [1] = assay: Antibacterial activity against Klebsiella pneumoniae […] after 24 hrs by cup diffusion method
# Staphylococcus aureus [2] = assay: Antibacterial activity against Staphylococcus aureus MTCC 737 after 24 hrs by cup diffusion method
# Staphylococcus aureus [3] = assay: Antibacterial activity against Staphylococcus aureus MTCC 737 at 20 ug after 24 hrs by cup diffusion method; conditions: MTCC 737, 24 h, read-out: IZ
# Procedure, shortened: (§1)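 Agar cup diffusion. Plates of sterile medium in 9 cm dishes were seeded with 1 × 10⁵ cfu of bacteria, with the suspension adjusted to at least 1 × 10⁵ cfu/ml in nutrient broth. Compound in DMF was placed in 5 mm cups and pre-diffused for 1 h. Plates were incubated at 37 °C for 24 h and the inhibition zone measured in mm. DMF served as negative control.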
# Pseudomonas aeruginosa [4] = assay: Antibacterial activity against Pseudomonas aeruginosa MTCC 1688 at 20 ug after 24 hrs by cup diffusion method; conditions: MTCC 1688, 24 h, read-out: IZ; procedure, shortened: as §1
# Pseudomonas aeruginosa [5] = assay: Antibacterial activity against Pseudomonas aeruginosa MTCC 1688 after 24 hrs by cup diffusion method
# Fusarium verticillioides [6] = assay: Antifungal activity against Fusarium moniliforme after 48 hrs by cup diffusion method
# Escherichia coli [7] = assay: Antibacterial activity against Escherichia coli MTCC 443 at 20 ug after 24 hrs by cup diffusion method; conditions: MTCC 443, 24 h, read-out: IZ; procedure, shortened: as §1
# Aspergillus niger [8] = assay: Antifungal activity against Aspergillus niger after 48 hrs by cup diffusion method
# Fusarium verticillioides [9] = assay: Antifungal activity against Fusarium moniliforme at 20 ug after 48 hrs by cup diffusion method; conditions: for zone of inhibition at 20 µg/disc: read-out: IZ
# Procedure, shortened: (§2)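 Cup diffusion on 9 cm plates seeded with 1 × 10⁶ cfu of fungi, with spores adjusted to at least 1 × 10⁶ cfu/ml in potato dextrose broth. Compound in DMF was placed in 5 mm agar cups and left 1 h to diffuse. Plates were incubated at 28 °C for 48 h and the inhibition zone read in mm. DMF was the negative control.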
# Aspergillus niger [10] = assay: Antifungal activity against Aspergillus niger at 20 ug after 48 hrs by cup diffusion method; conditions: read-out: IZ; procedure, shortened: as §2
# Fusarium oxysporum [11] = assay: Antifungal activity against Fusarium oxysporum at 20 ug after 48 hrs by cup diffusion method; conditions: for zone of inhibition at 20 µg/disc: read-out: IZ; procedure, shortened: as §2
# Klebsiella pneumoniae [12] = assay: Antibacterial activity against Klebsiella pneumoniae […] at 20 ug after 24 hrs by cup diffusion method; conditions: for zone of inhibition at 20 µg/disc: read-out: IZ; procedure, shortened: as §1
# Aspergillus flavus [13] = assay: Antifungal activity against Aspergillus flavus at 20 ug after 48 hrs by cup diffusion method; conditions: for zone of inhibition at 20 µg/disc: read-out: IZ; procedure, shortened: as §2
# Aspergillus flavus [14] = assay: Antifungal activity against Aspergillus flavus after 48 hrs by cup diffusion method
# Fusarium oxysporum [15] = assay: Antifungal activity against Fusarium oxysporum after 48 hrs by cup diffusion method
# Escherichia coli [16] = assay: Antibacterial activity against Escherichia coli MTCC 443 after 24 hrs by cup diffusion method
Compound,MIC (Klebsiella pneumoniae [1]) [µg/mL],"MIC (Staphylococcus aureus [2]; MTCC 737, 24 h) [µg/mL]",zone of inhibition at 20 µg/disc (Staphylococcus aureus [3]) [mm],zone of inhibition at 20 µg/disc (Pseudomonas aeruginosa [4]) [mm],"MIC (Pseudomonas aeruginosa [5]; MTCC 1688, 24 h) [µg/mL]",MIC (Fusarium verticillioides [6]) [µg/mL],zone of inhibition at 20 µg/disc (Escherichia coli [7]) [mm],MIC (Aspergillus niger [8]) [µg/mL],zone of inhibition at 20 µg/disc (Fusarium verticillioides [9]) [mm],zone of inhibition at 20 µg/disc (Aspergillus niger [10]) [mm],zone of inhibition at 20 µg/disc (Fusarium oxysporum [11]) [mm],zone of inhibition at 20 µg/disc (Klebsiella pneumoniae [12]) [mm],zone of inhibition at 20 µg/disc (Aspergillus flavus [13]) [mm],MIC (Aspergillus flavus [14]) [µg/mL],MIC (Fusarium oxysporum [15]) [µg/mL],"MIC (Escherichia coli [16]; MTCC 443, 24 h) [µg/mL]",other results
CCOC(=O)C1CCC(c2ccc3c(c2)CCC3)=NO1 (stereo unspecified),25,20,18.7,13.4,20,20,10.7,15,32.8,26.7,36.5,13.5,28.5,10,10,30,–
COc1ccc(C2=NOC(Cc3ccc4c(c3)OCO4)CC2)cc1OC (stereo unspecified),15,10,16.5,14.1,20,35,8.12,40,11.2,7.75,15.8,17.5,8.12,40,30,25,–
GENTAMICIN,15,–,–,–,–,–,–,–,–,–,–,–,–,–,–,–,MIC (Staphylococcus aureus [2]): 15 µg/mL; MIC (Pseudomonas aeruginosa [5]): 15 µg/mL; inhibition zone (IZ) (Klebsiella pneumoniae [12]): 17.5 mm; MIC (Escherichia coli [16]): 20 µg/mL
COc1ccc(C2=NOC(CCl)CC2)cc1 (stereo unspecified),10,10,14.7,29.5,15,15,9.5,20,25.2,19.5,29.7,17.7,21.7,15,10,20,–
Cc1ccc(C2=NOC(CCl)CC2)cc1 (stereo unspecified),15,10,16.7,11.5,15,10,15.7,15,17.7,13.8,20.8,16.5,14.5,15,15,20,–
COc1ccc(C2=NOC(Cc3ccc4c(c3)OCO4)CC2)cc1 (stereo unspecified),15,15,21.7,31.8,20,35,21.8,35,12.8,10.7,16.8,19.7,9.66,40,35,25,–
N#CC1CCC(c2ccc3c(c2)CCC3)=NO1 (stereo unspecified),20,15,17.7,31.5,15,40,15.5,35,13.5,10.7,17.7,23.8,9.5,40,35,25,–
Cc1ccc(C2=NOC(CO)CC2)cc1 (stereo unspecified),30,25,7.5,10.8,25,30,8.83,35,15.8,11.5,19.8,19.8,12.5,30,25,35,–
Cc1ccc(C2=NOC(Cc3ccc4c(c3)OCO4)CC2)cc1 (stereo unspecified),20,15,12.8,11.2,20,20,10.7,20,19.5,15.7,24.5,19.7,17.8,15,10,25,–
Cc1ccc(C2=NOC(C#N)CC2)cc1 (stereo unspecified),20,15,23.5,12.7,20,30,11.5,40,10.5,6.83,13.7,16.7,7.5,35,25,25,–
NYSTATIN,–,–,–,–,–,15,–,10,–,–,–,–,–,15,20,–,inhibition zone (IZ) (Fusarium verticillioides [9]): 15.6 mm; inhibition zone (IZ) (Fusarium oxysporum [11]): 16.6 mm; inhibition zone (IZ) (Aspergillus flavus [13]): 13.2 mm
CCOC(=O)C1CCC(c2ccc(C)c(C)c2)=NO1 (stereo unspecified),15,10,17.8,12.8,20,25,13.5,20,16.7,11.5,19.8,16.7,12.7,15,15,20,–
ClCC1CCC(c2ccc3c(c2)CCC3)=NO1 (stereo unspecified),15,10,13.5,34.5,15,20,11.8,15,34.5,28.8,38.5,25.8,32.8,10,10,20,–
Cc1ccc(C2=NOC(Cc3ccc4c(c3)OCO4)CC2)cc1C (stereo unspecified),20,15,21.3,11,20,20,11.5,15,22.8,15.7,25.3,15.5,18.8,10,10,30,–
Cc1ccc(C2=NOC(CCl)CC2)cc1C (stereo unspecified),15,10,20.7,17.6,15,20,14.8,15,11.5,8.5,20.7,15.8,9.5,15,10,20,–
COc1ccc(C2=NOC(CO)CC2)cc1 (stereo unspecified),25,20,10.8,16.7,20,35,10.7,40,17.6,8.66,19.5,15.5,7.83,35,30,35,–
CCOC(=O)C1CCC(c2ccc(OC)cc2)=NO1 (stereo unspecified),25,20,16.7,23.7,20,20,24.7,15,28,24.2,30.7,14.8,25.5,10,10,35,–
CC1(C)S[C@@H]2[C@H](NC(=O)Cc3ccccc3)C(=O)N2[C@H]1C(=O)O [PENICILLIN G],–,–,9.38,0,–,–,0,–,–,–,–,0,–,–,–,–,–
